Measured values as given in ChEMBL document CHEMBL1128518, “Synthesis and anti-HIV-1 activity of thio analogues of dihydroalkoxybenzyloxopyrimidines” (J Med Chem, 1995).
pEC50, pIC50: −log10 of the molar value.

How the values were obtained:
MT4 [1] = experiment: Dose required to achieve 50% protection of MT-4 cells from HIV-1 induced cytopathogenicity; assay type: functional, cell-based; details: Homo sapiens
MT4 [2] = experiment: Compound dose required to reduce the viability of mock-infected cells by 50%; assay type: functional; details: Homo sapiens
[3] = molecular target: Human immunodeficiency virus type 1 reverse transcriptase (Human immunodeficiency virus 1, UniProt Q72547); experiment: Dose required to inhibit HIV-1 recombinant reverse transcriptase (rRT) activity by 50%.; assay type: functional
In short: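 Highly purified recombinant HIV-1 RT, assayed for RNA-dependent DNA polymerase activity. Template-primer: poly(rC)-oligo(dG)12–18 at 0.5 OD260 units/mL, with [3H]dGTP (1 Ci/mmol). Incubated 20 min at 37 °C; acid-insoluble radioactivity counted on glass fiber filters. Value is the dose giving 50% inhibition; means of three experiments.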

MT4 [4] = experiment: Selectivity index calculated as the ratio between CC50 and EC50; assay type: functional
In short: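 Ratio CC50/EC50, both from MTT-read 4-day MT-4 assays (mock-infected and HIV-1 IIIB-infected, 100 CCID50) run in parallel.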

MT4 [5] = experiment: Compound dose required to reduce the viability of mock-infected cells by 50%, as determined by the MTT method.; assay type: functional; details: Homo sapiens
In short: (§1)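 Mock-infected MT-4 cells (1 × 10^4/well) exposed to serial compound concentrations, run in parallel with the antiviral assay, 4 days at 37 °C. Viability read by MTT; CC50 is the dose reducing viability by 50%. Means of three separate experiments.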

MT4 [6] = experiment: Compound dose required to reduce the viability of mock-infected cells by 50%.; assay type: functional; details: Homo sapiens; in short: as §1
MT4 [7] = experiment: Compound dose required to achieve 50% protection of MT-4 cells from HIV-1 induced cytopathogenicity.; assay type: functional, cell-based; details: Homo sapiens
In short: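 HIV-1 IIIB (100 CCID50/well) added to MT-4 cells (1 × 10^4/well) with or without serial compound concentrations; 4-day incubation at 37 °C. Viable cells counted by MTT; EC50 is the dose giving 50% protection from virus-induced cytopathogenicity. Means of three separate experiments.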

SMILES | pEC50 (MT4 [1]) | CC50 (MT4 [2]) [µM] | pIC50 [3] | SI (MT4 [4]) | CC50 (MT4 [5]) [µM] | CC50 (MT4 [6]) [µM] | pEC50 (MT4 [7])
CCC(C)Sc1nc(O)cc(Cc2ccccc2)n1 (stereo not drawn) | 5.92 | 150 | 5.57 | 125 | – | – | –
Cc1cccc(/C=C2/N=C(SC(C)C)NC(=O)C2(C)C)c1 | < 4.16 | 69 | – | – | – | – | –
Cc1cccc(Cc2nc(SC3CCCC3)nc(O)c2C)c1 | 6.22 | > 318 | 5.47 | >530 | – | – | –
Cc1cccc(/C=C2/NC(=S)NC(=O)C2(C)C)c1 | < 3.78 | 165 | – | – | – | – | –
CCC(C)SC1=N/C(=C/c2ccccc2)C(C)(C)C(=O)N1 (stereo not drawn) | 5.48 | 16 | 5.37 | 4.8 | – | – | –
Oc1cc(Cc2ccccc2)nc(SC2CCCC2)n1 | 5.77 | 147 | 5.55 | 86 | – | – | –
CCC(C)Sc1nc(O)cc(Cc2cccc(C)c2)n1 (stereo not drawn) | 6.22 | > 347 | 5.92 | >578 | – | – | –
CC(C)=CCSc1nc(O)cc(Cc2cccc(C)c2)n1 | 4.89 | 193 | – | 15 | – | – | –
Cc1cccc(/C=C2/N=C(SCC(C)C)NC(=O)C2(C)C)c1 | < 3.50 | – | – | – | > 316 | – | –
Cc1c(O)nc(S)nc1Cc1ccccc1 | < 3.97 | 431 | < 5.00 | – | – | – | –
CC(C)SC1=N/C(=C/c2ccccc2)C(C)(C)C(=O)N1 | 5.44 | 20 | 5.37 | 5.5 | – | – | –
Cc1cccc(Cc2cc(O)nc(SCC(C)C)n2)c1 | 5.48 | 163 | 5.08 | 49 | – | – | –
Oc1cc(Cc2ccccc2)nc(SC2CCCCC2)n1 | 6.10 | > 330 | 5.52 | – | – | – | –
C=CCSc1nc(O)cc(Cc2cccc(C)c2)n1 | 5.44 | 188 | – | 52 | – | – | –
Cc1c(O)nc(SC(C)C)nc1Cc1ccccc1 | 5.74 | 140 | 5.60 | 77 | – | – | –
CCC(C)Sc1nc(O)c(C)c(Cc2ccccc2)n1 (stereo not drawn) | 6.22 | 86 | 5.62 | 140 | – | – | –
CC1(C)C(=O)NC(SC2CCCCC2)=N/C1=C/c1ccccc1 | 5.04 | 91 | < 5.00 | 10 | – | – | –
Cc1cccc(Cc2cc(O)nc(SC3CCCCC3)n2)c1 | 5.82 | > 318 | 5.59 | >212 | – | – | –
CSC1=N/C(=C/c2ccccc2)C(C)(C)C(=O)N1 | 5.51 | 160 | 5.21 | 53 | – | – | –
Cc1cccc(Cc2cc(O)nc(SC3CCCC3)n2)c1 | 5.92 | > 333 | 5.59 | >278 | – | – | –
Cc1cccc(Cc2cc(O)nc(S)n2)c1 | – | – | < 5.00 | – | – | 258 | < 3.59
Cc1cccc(Cc2nc(SC3CCCCC3)nc(O)c2C)c1 | 6.22 | > 304 | 5.89 | >506 | – | – | –
Cc1c(O)nc(SC2CCCC2)nc1Cc1ccccc1 | 6.22 | > 333 | 5.47 | >555 | – | – | –

SMILES | pEC50 (MT4 [1]) | CC50 (MT4 [2]) [µM] | pIC50 [3] | SI (MT4 [4]) | CC50 (MT4 [5]) [µM] | CC50 (MT4 [6]) [µM] | pEC50 (MT4 [7])
CC1(C)C(=O)NC(=S)N/C1=C/c1ccccc1 | < 3.39 | > 406 | – | – | – | – | –
CSc1nc(O)c(C)c(Cc2ccccc2)n1 | 5.92 | > 406 | 5.31 | >338 | – | – | –
Cc1c(O)nc(SCC(C)C)nc1Cc1ccccc1 | 6.10 | 130 | 5.66 | 162 | – | – | –
Cc1cccc(/C=C2/N=C(SC3CCCC3)NC(=O)C2(C)C)c1 | < 3.52 | > 304 | – | – | – | – | –
Cc1cccc(Cc2nc(S)nc(O)c2C)c1 | < 3.99 | 284 | < 5.00 | – | – | – | –
CC(C)CSc1nc(O)cc(Cc2ccccc2)n1 | 5.29 | 186 | 5.03 | 36 | – | – | –
CC(C)CSC1=N/C(=C/c2ccccc2)C(C)(C)C(=O)N1 | 5.44 | 20 | 5.34 | 5.5 | – | – | –
CSc1nc(O)cc(Cc2ccccc2)n1 | 4.46 | > 431 | < 5.00 | >12 | – | – | –
Cc1cn([C@H]2C[C@H](N=[N+]=[N-])[C@@H](CO)O2)c(=O)[nH]c1=O [ZIDOVUDINE] | – | > 20 | – | >2000 | – | – | –
Cc1cccc(Cc2nc(SC(C)C)nc(O)c2C)c1 | 5.89 | 100 | 5.60 | 77 | – | – | –
Cc1cccc(Cc2nc(SCC(C)C)nc(O)c2C)c1 | 5.80 | 330 | 5.34 | 206 | – | – | –
CC(C)Sc1nc(O)cc(Cc2ccccc2)n1 | 5.11 | 332 | < 5.00 | 43 | – | – | –
CCC(C)Sc1nc(O)c(C)c(Cc2cccc(C)c2)n1 (stereo not drawn) | 6.00 | 100 | 5.57 | 100 | – | – | –
Cc1cccc(Cc2cc(O)nc(SC(C)C)n2)c1 | 5.89 | 225 | 5.54 | 173 | – | – | –
C/C=C/CSc1nc(O)cc(Cc2cccc(C)c2)n1 | 5.10 | 165 | – | 21 | – | – | –
CSc1nc(O)c(C)c(Cc2cccc(C)c2)n1 | 5.52 | 385 | 5.60 | 128 | – | – | –
CC1(C)C(=O)NC(SC2CCCC2)=N/C1=C/c1ccccc1 | 5.00 | 18 | < 5.00 | 1.8 | – | – | –
Cc1cccc(/C=C2/N=C(SC3CCCCC3)NC(=O)C2(C)C)c1 | < 3.53 | > 292 | – | – | – | – | –
Cc1ccnc2c1NC(=O)c1cccnc1N2C1CC1 [NEVIRAPINE] | 6.52 | > 376 | – | >1250 | – | – | –
CSC1=N/C(=C/c2cccc(C)c2)C(C)(C)C(=O)N1 | < 5.28 | 5.2 | – | – | – | – | –
Cc1c(O)nc(SC2CCCCC2)nc1Cc1ccccc1 | 6.22 | > 318 | 5.37 | >530 | – | – | –
CCC(C)SC1=N/C(=C/c2cccc(C)c2)C(C)(C)C(=O)N1 (stereo not drawn) | < 4.60 | 25 | – | – | – | – | –
CSc1nc(O)cc(Cc2cccc(C)c2)n1 | 4.77 | 317 | < 5.00 | 19 | – | – | –
